Results reported in ChEMBL document CHEMBL1134955, “Identification and structure-activity studies of novel ultrashort-acting benzodiazepine receptor agonists” (Bioorg Med Chem Lett, 2002).

How the values were obtained:
[1] = molecular target: GABA-A receptor; anion channel; test: Binding affinity to rat benzodiazepine receptor; type: protein-complex assay
How it was run: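 Rat BZD receptor membranes incubated with 2 nM [3H]-flunitrazepam and test ligand for 90 min at 4 °C in 50 mM Tris–HCl pH 7.4 with 150 mM NaCl. Twelve-point curves made by 3-fold serial dilution from DMSO stocks, final DMSO ≤0.4%. Nonspecific binding taken with 2'-chlorodiazepam. Filtration through GF/B, ice-cold Tris washes, scintillation counting. Triplicates, at least three runs; Ki reported in nM.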

[2] = molecular target: GABA-A receptor; anion channel (Rattus norvegicus) (UniProt O09028+P15431+P18506+P18508+P19969+P20236+P23574+P23576+P28471+P28473+P30191+P62813+P63079+P63138+Q91ZM7+Q9ES14); test: Ratio between Ki value (acid) / Ki value (ester) was determined; type: protein-complex assay
How it was run: (§1)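 Ki of the acid divided by Ki of the matching ester. Both Ki values come from [3H]-flunitrazepam displacement at rat BZD receptor membranes (2 nM radioligand, 90 min, 4 °C, Tris–HCl pH 7.4 with NaCl), with triplicate 12-point curves.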

Rattus norvegicus [3] = test: Loss of righting reflex recovery time (initial) in rat was determined when treated with a dose of 30 mg/Kg; type: functional, organism-based
How it was run: (§2)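 Rats given an iv bolus in 50% PEG/25% EtOH/25% saline. Scored for time to LRR onset, initial recovery (rights itself three consecutive times) and total recovery (walks without ataxia and pulls up three times when hung from a horizontal wire), in min.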

Rattus norvegicus [4] = test: Loss of righting reflex recovery time (total) in rat was determined when treated with a dose of 30 mg/Kg; type: functional, organism-based; how it was run: as §2
[5] = Ratio between Ki (acid) / Ki (ester) was determined; how it was run: as §1

Structure (SMILES) | Ki [1] [nM] | Ratio [2] | Recovery time (Rattus norvegicus [3]) [min] | Recovery time (Rattus norvegicus [4]) [min] | Ratio [5]
O=C(CC[C@@H]1N=C(c2ccccc2F)c2cc(Cl)ccc2NC1=O)OCc1ccncc1 | 34 | 124 | – | – | –
CN1C(=O)CN=C(c2ccccc2)c2cc(Cl)ccc21 | – | – | 5 | 82 | –
COC(=O)CCNC1N=C(c2ccccc2Cl)c2cc(Cl)ccc2NC1=O (centres undefined) | 17 | 17 | – | – | –
O=C(CC[C@@H]1N=C(c2ccccc2)c2cc([N+](=O)[O-])ccc2NC1=O)OCc1ccccc1 | 124 | 91 | 2 | 3 | –
Cc1ncc2n1-c1ccc(Cl)cc1C(c1ccccc1F)=NC2 [MIDAZOLAM] | 2 | – | 23 | 121 | –
O=C(C[C@@H]1N=C(c2ccccc2F)c2cc(Cl)ccc2NC1=O)OCc1ccccc1 | 176 | 76 | 13 | 17 | –
COC(=O)CCN[C@H]1N=C(c2ccccc2Cl)c2cc(Cl)ccc2NC1=O | 3 | 130 | – | – | –
COC(=O)CN[C@@H]1N=C(c2ccccc2Cl)c2cc(Cl)ccc2NC1=O | 480 | 9 | – | – | –
COC(=O)CC[C@@H]1N=C(c2ccccc2F)c2cc([N+](=O)[O-])ccc2NC1=O | 7 | – | – | – | –
COC(=O)CN[C@H]1N=C(c2ccccc2Cl)c2cc(Cl)ccc2NC1=O | 23 | 172 | – | – | –
CC(C)OC(=O)CC[C@@H]1N=C(c2ccccc2F)c2cc(Cl)ccc2NC1=O | 39 | 108 | – | – | –
COC(=O)CCC[C@@H]1N=C(c2ccccc2F)c2cc(Cl)ccc2NC1=O | 3 | 186 | – | – | –
O=C(CC[C@@H]1N=C(c2ccccc2)c2cc(Cl)ccc2NC1=O)OCc1ccccc1 | 200 | – | 15 | 22 | –
O=C(CC[C@@H]1N=C(c2ccccc2F)c2ccccc2NC1=O)OCc1ccccc1 | 163 | – | – | – | –
O=C(C[C@@H]1N=C(c2ccccc2F)c2cc(Cl)ccc2NC1=O)OCc1ccncc1 | 289 | – | – | – | –
CCOC(=O)C[C@@H]1N=C(c2ccccc2F)c2cc(Cl)ccc2NC1=O | 45 | 297 | – | – | –
COC(=O)CC[C@@H]1N=C(c2ccccc2F)c2cc(Br)ccc2NC1=O | 3 | 431 | 22 | 30 | –
COC(=O)CCN[C@@H]1N=C(c2ccccc2Cl)c2cc(Cl)ccc2NC1=O | 189 | 1 | – | – | –
COC(=O)CC[C@@H]1N=C(c2ccccc2)c2cc([N+](=O)[O-])ccc2NC1=O | 118 | 95 | 2 | 14 | –
O=C(C[C@H]1N=C(c2ccccc2)c2cc(Cl)ccc2NC1=O)OCc1ccccc1 | 100000 | – | – | – | –
O=C(CC[C@@H]1N=C(c2ccccc2F)c2cc(Cl)ccc2NC1=O)OCc1ccccc1 | 29 | 143 | 8 | 19 | –
COC(=O)C[C@@H]1N=C(c2ccccc2F)c2cc(Cl)ccc2NC1=O | 81 | – | – | – | 165
COC(=O)CC[C@H]1N=C(c2ccccc2F)c2cc(Cl)ccc2NC1=O | 741 | – | 2 | 4 | –
COC(=O)CC[C@@H]1N=C(c2ccccc2F)c2cc(Cl)ccc2NC1=O | 7 | 984 | 9 | 24 | –
CCCCOC(=O)CC[C@@H]1N=C(c2ccccc2F)c2cc(Cl)ccc2NC1=O | 242 | 17 | 15 | 25 | –
COC(=O)CC[C@@H]1N=C(c2ccccc2F)c2ccccc2NC1=O | 92 | – | – | – | –
O=C(C[C@@H]1N=C(c2ccccc2)c2cc(Cl)ccc2NC1=O)OCc1ccccc1 | 1450 | – | 4 | 14 | –
COC(=O)CNC1N=C(c2ccccc2Cl)c2cc(Cl)ccc2NC1=O (centres undefined) | 53 | 35 | – | – | –
